# Article PMC4471785 (Cancer Science, 2015)
# Key:
# LAT1 = LAT1 (Homo sapiens, UniProt Q01650); assay: Inhibition of DOX or Asp-DOX uptake into S2-LAT1 cells by amino acids; type: cell-based; settings: 100 μmol/L amino acid, 2 min; for Inhibition of the uptake of Asp-DOX by amino acids: 20 μmol/L Asp-DOX; for Inhibition of the uptake of DOX by amino acids: 20 μmol/L DOX
# How it was run: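 S2-LAT1 cells incubated 2 min with 20 μmol/L test compound, with or without 100 μmol/L Leu, Met, Phe, Asp, Glu or Gly. Uptake stopped by three cold DPBS washes. Internalised drug extracted with methanol and quantified by HPLC.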
# H1299 tumors [1] = assay: Biodistribution in H1299 tumor-bearing mice; type: in vivo; settings: H1299 models; DOX versus Asp-DOX; 5 mg/kg i.v.; 1 h
# [2] = system: MDR1-overexpressing MDCK cells; assay: Bidirectional transport assay; type: in vitro ADME; settings: 50 μg/mL
# How it was run: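 MDCK-MDR1 cells grown in high-glucose DMEM with 10% FBS. Seeded at 2 × 10^5 cells per 1.12 cm2 on polycarbonate Transwell inserts (0.4-μm pores) and used after about 7 days. TEER checked first. After 20 min equilibration in HBSS with 25 mM HEPES, 50 μg/mL test compound was added to the apical or basolateral donor side at 37°C with 60 rpm shaking. Receiver sampled at 60 min for HPLC-fluorescence. PDR = Papp(B–A)/Papp(A–B); n = 3.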
# [3] = system: H1299 (human non-small cell lung carcinoma cell line); assay: MTT cytotoxicity, H1299; type: cell-based; settings: 48 h
# How it was run: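 Cells maintained in DMEM or RPMI-1640 with 10% FBS, penicillin and streptomycin at 37°C, 5% CO2. Seeded at 2000–4000 cells/well and grown 48 h, then exposed to test compound at 10, 20 or 50 μg/mL for 48 h. MTT (5 mg/mL stock, 20 μL per 100 μL) added for 2 h; absorbance read at 492 nm. Six repeats; inhibition rate computed from mean values.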
# [4] = Pharmacokinetics in healthy mice; type: in vivo
# How it was run: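 Healthy mice dosed 5 mg/kg via tail vein. Retrobulbar blood taken at 0, 2, 5, 10, 15, 30 min, 1, 2 and 4 h, mixed with 0.5 mM EDTA-PBS and spun at 1750 g for 15 min. Supernatant extracted with methanol, dried under nitrogen, reconstituted in mobile phase and analysed by HPLC. AUC0−t by non-compartmental i.v. bolus model.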
# HepG2 (LAT1-positive) = assay: Cellular uptake in vitro, HepG2; type: cell-based, human; settings: 2 h
# How it was run: (§1)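 HepG2 or H1299 cells seeded at 1.5 × 10^5/well and grown 48 h. Then exposed to test compound at 0, 10, 20 or 50 μg/mL in serum-free medium for 2 h at 37°C, 5% CO2. Rinsed three times with cold DPBS and imaged by fluorescence (excitation 475 nm, 580 nm). Cells then extracted with methanol and sonicated 10 min; supernatant quantified by HPLC/MS.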
# H1299 tumors [5] = assay: Therapy study, H1299 tumor model; type: in vivo, mice; settings: 5 mg/kg i.v. twice a week
# How it was run: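 Nude mice bearing s.c. HepG2 or H1299 xenografts, set up as in the biodistribution model, split into three groups once tumours reached 100 mm3. Groups given saline, doxorubicin or test compound at 5 mg/kg i.v. twice a week. Tumours measured twice weekly; volume = length × width²/2; volumes compared after 21 days of treatment.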
# HepG2 tumors = assay: Biodistribution in HepG2 tumor-bearing mice; type: in vivo; settings: HepG2 models; DOX-treated versus Asp-DOX-treated mice; 5 mg/kg i.v.; 1 h
# How it was run: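 Male nude mice ([…], 4 weeks, 18–22 g) implanted s.c. above the right femoral joint with 1.0 × 107 HepG2, HCT116 or H1299 cells in 0.1 mL PBS, 3–5 per line. On day 20, with tumours about 100 mm3, 5 mg/kg given i.v. Killed 1 h later; tissues frozen in liquid nitrogen. Homogenates extracted twice with methanol (1-naphthol internal standard) for HPLC/MS; reported as % injected dose/g tissue.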
# H1299 (LAT1-negative) = assay: Cellular uptake in vitro, H1299; type: cell-based, human; settings: 2 h
# How it was run: as §1
# Chain of LAT1 (Q01650 whole entry): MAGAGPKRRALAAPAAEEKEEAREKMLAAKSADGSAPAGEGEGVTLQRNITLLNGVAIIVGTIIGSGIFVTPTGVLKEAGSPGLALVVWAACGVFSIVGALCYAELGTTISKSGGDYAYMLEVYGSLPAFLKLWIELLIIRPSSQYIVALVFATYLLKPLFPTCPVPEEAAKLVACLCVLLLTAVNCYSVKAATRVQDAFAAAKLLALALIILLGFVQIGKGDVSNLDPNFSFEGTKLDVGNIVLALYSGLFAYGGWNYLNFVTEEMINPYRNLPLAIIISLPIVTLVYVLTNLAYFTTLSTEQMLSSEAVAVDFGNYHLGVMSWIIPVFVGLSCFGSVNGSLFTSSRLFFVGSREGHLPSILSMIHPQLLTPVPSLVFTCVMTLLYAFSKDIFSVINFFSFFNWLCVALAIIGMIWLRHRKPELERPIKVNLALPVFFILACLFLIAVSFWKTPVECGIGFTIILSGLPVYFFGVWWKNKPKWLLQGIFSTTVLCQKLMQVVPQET
# Chain of LAT1 (P08195 102-630 partner): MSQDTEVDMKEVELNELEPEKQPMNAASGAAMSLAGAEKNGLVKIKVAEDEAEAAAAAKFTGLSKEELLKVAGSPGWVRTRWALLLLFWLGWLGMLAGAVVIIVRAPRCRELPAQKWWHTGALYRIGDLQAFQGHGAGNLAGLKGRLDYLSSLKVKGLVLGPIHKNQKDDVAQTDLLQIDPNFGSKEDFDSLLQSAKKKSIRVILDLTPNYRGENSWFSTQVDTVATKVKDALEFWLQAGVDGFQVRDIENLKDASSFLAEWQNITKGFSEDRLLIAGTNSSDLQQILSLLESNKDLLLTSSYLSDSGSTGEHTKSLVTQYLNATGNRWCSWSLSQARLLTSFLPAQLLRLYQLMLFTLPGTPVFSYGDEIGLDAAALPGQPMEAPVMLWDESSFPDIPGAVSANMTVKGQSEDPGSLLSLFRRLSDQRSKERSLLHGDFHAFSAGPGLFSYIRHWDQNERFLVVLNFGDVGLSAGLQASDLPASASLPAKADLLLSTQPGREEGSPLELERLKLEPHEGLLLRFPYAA
smiles,measurement,setting,value
C[C@H](N)C(=O)O [Ala],Inhibition of the uptake of Asp-DOX by amino acids,LAT1,no inhibition
same,Inhibition of the uptake of DOX by amino acids,LAT1,"neither 100 μmol/L Leu, Met, or Phe, nor 100 μmol/L Ala, Glu, or Gly inhibited"
"COc1cccc2c1C(=O)c1c(O)c3c(c(O)c1C2=O)C[C@@](O)(C(=O)CO)C[C@@H]3O[C@H]1C[C@H](N)[C@H](O)[C@H](C)O1 [DOX, doxorubicin]",Drug levels in tissues,H1299 tumors [1],higher than that of Asp-DOX in all tissues
same,"PDR (efflux rate, Papp(B–A):Papp(A–B))",[2],13.01 ± 1.425
same,Papp A–B,"[2]; apical to basolateral, 60 min",0.53 ± 0.093 10^−6 cm/s
same,Papp B–A,"[2]; basolateral to apical, 60 min",6.63 ± 0.328 10^−6 cm/s
same,IC50,[3],36.51 μg/ml μg/mL
same,t1/2,"[4]; 5 mg/kg i.v. (tail vein), blood",15.12 min
same,AUC0−t,"[4]; 5 mg/kg i.v., 0-4 h",158.894 µg·min/mL
same,Uptake,HepG2 (LAT1-positive); dose 10 μg/mL,0.21 ± 0.030 µg/mL
same,Uptake,HepG2 (LAT1-positive); dose 20 μg/mL,0.44 ± 0.032 µg/mL
same,Uptake,HepG2 (LAT1-positive); dose 50 μg/mL,0.70 ± 0.079 µg/mL
same,Antitumor effect,H1299 tumors [5],stronger than that of Asp-DOX and saline
same,"Drug levels in heart, liver, and lung",HepG2 tumors,significantly higher
same,Uptake,H1299 (LAT1-negative); dose 10 μg/mL,0.20 ± 0.059 µg/mL
same,Uptake,H1299 (LAT1-negative); dose 20 μg/mL,0.33 ± 0.019 µg/mL
same,Uptake,H1299 (LAT1-negative); dose 50 μg/mL,0.69 ± 0.055 µg/mL
N[C@@H](CCC(=O)O)C(=O)O [Glu],Inhibition of the uptake of Asp-DOX by amino acids,LAT1,no inhibition
same,Inhibition of the uptake of DOX by amino acids,LAT1,"neither 100 μmol/L Leu, Met, or Phe, nor 100 μmol/L Ala, Glu, or Gly inhibited"
NCC(=O)O [Gly],Inhibition of the uptake of Asp-DOX by amino acids,LAT1,no inhibition
same,Inhibition of the uptake of DOX by amino acids,LAT1,"neither 100 μmol/L Leu, Met, or Phe, nor 100 μmol/L Ala, Glu, or Gly inhibited"
"CC(C)C[C@H](N)C(=O)O [Leu, leucine]",Inhibition of the uptake of Asp-DOX by amino acids,LAT1,strongly inhibited
same,Inhibition of the uptake of DOX by amino acids,LAT1,"neither 100 μmol/L Leu, Met, or Phe, nor 100 μmol/L Ala, Glu, or Gly inhibited"
"CSCC[C@H](N)C(=O)O [Met, methionine]",Inhibition of the uptake of Asp-DOX by amino acids,LAT1,strongly inhibited
same,Inhibition of the uptake of DOX by amino acids,LAT1,"neither 100 μmol/L Leu, Met, or Phe, nor 100 μmol/L Ala, Glu, or Gly inhibited"
"N[C@@H](Cc1ccccc1)C(=O)O [Phe, phenylalanine]",Inhibition of the uptake of Asp-DOX by amino acids,LAT1,strongly inhibited
same,Inhibition of the uptake of DOX by amino acids,LAT1,"neither 100 μmol/L Leu, Met, or Phe, nor 100 μmol/L Ala, Glu, or Gly inhibited"
